Measurements taken from ChEMBL document CHEMBL5705899 (Biochem J, 2014).
Active and inactive are the calls of the source. No cut-off for these calls is given here.

How the values were obtained:
[1] = target: Ribosomal protein S6 kinase alpha-2 (Homo sapiens) (UniProt Q15349); test: Inhibition of human RPS6KA2 at 1 uM using bio-4xCHKT as substrate in presence of 33P-ATP by ProQinase assay
[2] = target: Tyrosine-protein kinase CSK (Homo sapiens) (UniProt P41240); test: Inhibition of recombinant human N-terminal GST-tagged CSK (1 to 450 residues) expressed in Escherichia coli assessed as remaining activity at 1 uM Cdc2 peptide as substrate incubated for 30 mins in presence of [gamma-33P]ATP by filter binding method relative to control
[3] = target: Serine/threonine-protein kinase 3 (Homo sapiens) (UniProt Q13188); test: Inhibition of recombinant human N-terminal GST-tagged MST2 (2 to 491 residues) expressed in baculovirus infected Sf21 cells assessed as remaining activity at 1 uM using MBP as substrate incubated for 30 mins in presence of [gamma-33P]ATP by filter binding method relative to control
[4] = target: Serine/threonine-protein kinase 16 (Homo sapiens) (UniProt O75716); test: Inhibition of recombinant human N-terminal GST-tagged MPSK1 (1 to 305 residues) expressed in Escherichia coli assessed as remaining activity at 1 uM using RRHYYYDTHTNTYYLRTFGHNTRR as substrate incubated for 30 mins in presence of [gamma-33P]ATP by filter binding method relative to control
[5] = target: Tyrosine-protein kinase ZAP-70 (Homo sapiens) (UniProt P43403); test: Inhibition of recombinant human N-terminal His6-tagged ZAP70 (1 to 619 residues) expressed in baculovirus infected Sf21 cells assessed as remaining activity at 1 uM using Poly(Glu,Tyr) as substrate incubated for 30 mins in presence of [gamma-33P]ATP by filter binding method relative to control
[6] = target: Serine/threonine-protein kinase PINK1, mitochondrial (Homo sapiens) (UniProt Q9BXM7); test: Inhibition of recombinant human N-terminal MBP-tagged PINK1 (1 to 570 residues) expressed in Escherichia coli assessed as remaining activity at 1 uM using KKSRGDYMTMQIG as substrate incubated for 30 mins in presence of [gamma-33P]ATP by filter binding method relative to control
[7] = target: MAP kinase-activated protein kinase 5 (Homo sapiens) (UniProt Q8IW41); test: Inhibition of recombinant human His6-tagged PRAK (1 to 471 residues) expressed in baculovirus infected Sf21 cells assessed as remaining activity at 1 uM using phosphorylase b peptide as substrate incubated for 30 mins in presence of [gamma-33P]ATP by filter binding method relative to control
[8] = target: Protein kinase C zeta type (Homo sapiens) (UniProt Q05513); test: Inhibition of recombinant human N-terminal His6-tagged PKCzeta (2 to 592 residues) expressed in baculovirus infected Sf21 cells assessed as remaining activity at 1 uM using ERMRPRKRQGSVRRV as substrate incubated for 30 mins in presence of [gamma-33P]ATP by filter binding method relative to control
[9] = target: Tyrosine-protein kinase Mer (Homo sapiens) (UniProt Q12866); test: Inhibition of human MERTK at 1 uM using polyEY as substrate in presence of 33P-ATP by ProQinase assay
[10] = target: Vascular endothelial growth factor receptor 3 (Homo sapiens) (UniProt P35916); test: Inhibition of human VEGFR3 at 1 uM using polyEY as substrate in presence of 33P-ATP by ProQinase assay
[11] = target: MAP kinase-activated protein kinase 3 (Homo sapiens) (UniProt Q16644); test: Inhibition of human MAPKAPK3 at 1 uM using bio-4xCHKT as substrate in presence of 33P-ATP by ProQinase assay
[12] = target: Calcium/calmodulin-dependent protein kinase type IV (Homo sapiens) (UniProt Q16566); test: Inhibition of human CAMK4 at 1 uM using JUN as substrate in presence of 33P-ATP by ProQinase assay
[13] = target: Calcium/calmodulin-dependent protein kinase type II subunit delta (Homo sapiens) (UniProt Q13557); test: Inhibition of human CAMK2D at 1 uM using RBER-CHKtide as substrate in presence of 33P-ATP by ProQinase assay
[14] = target: Mitogen-activated protein kinase 10 (Homo sapiens) (UniProt P53779); test: Inhibition of human JNK3 at 1 uM using ATF2 as substrate in presence of 33P-ATP by ProQinase assay
[15] = target: Dual specificity tyrosine-phosphorylation-regulated kinase 2 (Homo sapiens) (UniProt Q92630); test: Inhibition of human DYRK2 at 1 uM using RBER-IRStide as substrate in presence of 33P-ATP by ProQinase assay
[16] = target: RAC-alpha serine/threonine-protein kinase (Homo sapiens) (UniProt P31749); test: Inhibition of human AKT1 at 1 uM using RBER-GSK3 as substrate in presence of 33P-ATP by ProQinase assay
[17] = target: Glycogen synthase kinase-3 beta (Homo sapiens) (UniProt P49841); test: Inhibition of human GSK3beta at 1 uM using RBER-CHKtide as substrate in presence of 33P-ATP by ProQinase assay
[18] = target: Serine/threonine-protein kinase TBK1 (Homo sapiens) (UniProt Q9UHD2); test: Inhibition of human TBK1 at 1 uM using casein as substrate in presence of 33P-ATP by ProQinase assay
[19] = target: PAS domain-containing serine/threonine-protein kinase (Homo sapiens) (UniProt Q96RG2); test: Inhibition of human PASK at 1 uM using RBER-CHKtide as substrate in presence of 33P-ATP by ProQinase assay
[20] = target: cGMP-dependent protein kinase 2 (Homo sapiens) (UniProt Q13237); test: Inhibition of human PRKG2 at 1 uM using RBER-GSK3 as substrate in presence of 33P-ATP by ProQinase assay
[21] = target: Death-associated protein kinase 1 (Homo sapiens) (UniProt P53355); test: Inhibition of human DAPK1 at 1 uM using RBER-GSK3 as substrate in presence of 33P-ATP by ProQinase assay
Homo sapiens = species: Homo sapiens; test: Inhibition of recombinant human N-terminal His6-tagged PI3Kalpha E542K mutant (2 to 1068 residues)/p85A (1 to 724 residues) expressed in baculovirus expression system at 1 uM using diC8 PIP2 as substrate incubated for 80 mins by ADP-Glo assay
U2OS = test: Inhibition of PI3K in human U2OS cells expressing FLAG-tagged SGK3 assessed as reduction in AKT phosphorylation at S473 residues at 0.01 to 1 uM 1 hr by immunoblot analysis; format: cell-based; conditions: dose 0.01-1 µM
Summary of the method: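 Flp-In T-REx U2OS cells were grown in McCoy medium with 10% FBS. Expression of C-terminally FLAG-tagged full-length SGK3 was induced with 0.01 mg/ml doxycycline for 24 h. Cells were treated with inhibitor for 1 h and lysed in phosphatase-inhibitor buffer. Lysates were cleared at 16000 g for 10 min at 4°C, protein was measured by Bradford, and phosphorylation was read by immunoblot with ECL detection.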

Calcium/calmodulin-dependent protein kinase type II subunit delta (Homo sapiens), sequence (Q13557 whole entry): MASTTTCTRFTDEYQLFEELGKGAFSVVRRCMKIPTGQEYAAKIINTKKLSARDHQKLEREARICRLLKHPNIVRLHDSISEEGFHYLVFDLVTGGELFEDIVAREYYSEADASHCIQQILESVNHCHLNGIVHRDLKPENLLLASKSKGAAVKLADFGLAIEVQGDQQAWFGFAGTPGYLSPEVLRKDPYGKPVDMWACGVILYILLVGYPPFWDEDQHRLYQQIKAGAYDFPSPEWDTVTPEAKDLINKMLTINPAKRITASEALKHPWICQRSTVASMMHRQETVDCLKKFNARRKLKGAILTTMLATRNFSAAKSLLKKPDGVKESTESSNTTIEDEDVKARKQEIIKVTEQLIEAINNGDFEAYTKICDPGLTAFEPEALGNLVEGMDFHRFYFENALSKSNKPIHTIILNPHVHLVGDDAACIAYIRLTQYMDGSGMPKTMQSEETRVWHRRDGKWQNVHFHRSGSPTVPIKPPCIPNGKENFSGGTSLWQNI
Serine/threonine-protein kinase TBK1 (Homo sapiens), sequence (Q9UHD2 whole entry, the tested form may be a part): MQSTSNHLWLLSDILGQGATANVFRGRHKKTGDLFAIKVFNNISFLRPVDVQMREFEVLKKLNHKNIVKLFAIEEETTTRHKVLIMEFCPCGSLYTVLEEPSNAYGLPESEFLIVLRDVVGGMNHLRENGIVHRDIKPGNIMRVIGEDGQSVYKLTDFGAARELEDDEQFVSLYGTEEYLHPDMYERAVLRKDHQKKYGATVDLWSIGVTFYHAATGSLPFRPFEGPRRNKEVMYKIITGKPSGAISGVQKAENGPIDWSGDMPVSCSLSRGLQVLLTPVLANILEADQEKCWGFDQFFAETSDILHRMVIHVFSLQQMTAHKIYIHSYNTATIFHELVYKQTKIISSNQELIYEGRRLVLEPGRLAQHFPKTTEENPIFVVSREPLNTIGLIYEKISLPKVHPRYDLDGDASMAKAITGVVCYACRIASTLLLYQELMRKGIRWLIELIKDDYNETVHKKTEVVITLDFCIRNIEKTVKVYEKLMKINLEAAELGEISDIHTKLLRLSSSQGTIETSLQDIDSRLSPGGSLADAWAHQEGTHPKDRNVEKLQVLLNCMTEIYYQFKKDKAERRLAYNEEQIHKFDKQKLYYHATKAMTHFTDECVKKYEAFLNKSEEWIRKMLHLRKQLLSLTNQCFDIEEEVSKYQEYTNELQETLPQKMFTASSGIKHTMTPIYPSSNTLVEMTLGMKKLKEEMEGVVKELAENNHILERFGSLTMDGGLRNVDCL
PAS domain-containing serine/threonine-protein kinase (Homo sapiens), sequence (Q96RG2 whole entry, the tested form may be a part): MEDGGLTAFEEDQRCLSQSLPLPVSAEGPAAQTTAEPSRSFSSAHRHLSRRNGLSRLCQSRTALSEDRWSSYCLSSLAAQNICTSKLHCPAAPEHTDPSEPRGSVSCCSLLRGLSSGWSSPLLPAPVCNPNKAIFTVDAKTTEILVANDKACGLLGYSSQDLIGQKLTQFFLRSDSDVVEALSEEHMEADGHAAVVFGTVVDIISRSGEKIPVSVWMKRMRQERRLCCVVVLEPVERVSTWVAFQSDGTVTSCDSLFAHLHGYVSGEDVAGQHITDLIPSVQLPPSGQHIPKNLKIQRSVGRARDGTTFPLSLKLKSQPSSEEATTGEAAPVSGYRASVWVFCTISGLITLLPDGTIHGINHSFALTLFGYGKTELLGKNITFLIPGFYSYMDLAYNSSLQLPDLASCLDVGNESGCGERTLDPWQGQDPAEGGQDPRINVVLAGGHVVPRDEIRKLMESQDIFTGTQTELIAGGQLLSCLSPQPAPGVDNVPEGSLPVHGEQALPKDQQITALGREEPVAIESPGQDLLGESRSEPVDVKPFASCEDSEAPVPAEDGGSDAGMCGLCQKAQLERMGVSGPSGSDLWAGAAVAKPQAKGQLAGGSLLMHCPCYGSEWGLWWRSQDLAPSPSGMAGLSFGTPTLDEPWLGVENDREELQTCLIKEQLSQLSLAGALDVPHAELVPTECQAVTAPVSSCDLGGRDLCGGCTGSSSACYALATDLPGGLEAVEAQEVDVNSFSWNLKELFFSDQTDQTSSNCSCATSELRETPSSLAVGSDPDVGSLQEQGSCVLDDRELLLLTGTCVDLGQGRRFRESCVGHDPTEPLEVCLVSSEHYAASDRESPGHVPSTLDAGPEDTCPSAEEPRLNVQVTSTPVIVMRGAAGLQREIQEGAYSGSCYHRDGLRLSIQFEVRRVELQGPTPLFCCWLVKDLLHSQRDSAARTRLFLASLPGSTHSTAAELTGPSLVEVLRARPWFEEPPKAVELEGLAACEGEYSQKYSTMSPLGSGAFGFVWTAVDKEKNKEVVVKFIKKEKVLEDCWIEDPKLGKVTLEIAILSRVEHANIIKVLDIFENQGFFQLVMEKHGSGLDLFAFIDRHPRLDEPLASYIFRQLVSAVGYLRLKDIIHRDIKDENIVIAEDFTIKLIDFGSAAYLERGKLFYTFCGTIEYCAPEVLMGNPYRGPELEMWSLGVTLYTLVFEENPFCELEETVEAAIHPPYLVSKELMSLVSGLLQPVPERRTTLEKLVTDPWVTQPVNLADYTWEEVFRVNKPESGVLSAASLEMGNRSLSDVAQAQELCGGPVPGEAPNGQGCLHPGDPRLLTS
Tyrosine-protein kinase ZAP-70 (Homo sapiens), sequence (P43403 whole entry, the tested form may be a part): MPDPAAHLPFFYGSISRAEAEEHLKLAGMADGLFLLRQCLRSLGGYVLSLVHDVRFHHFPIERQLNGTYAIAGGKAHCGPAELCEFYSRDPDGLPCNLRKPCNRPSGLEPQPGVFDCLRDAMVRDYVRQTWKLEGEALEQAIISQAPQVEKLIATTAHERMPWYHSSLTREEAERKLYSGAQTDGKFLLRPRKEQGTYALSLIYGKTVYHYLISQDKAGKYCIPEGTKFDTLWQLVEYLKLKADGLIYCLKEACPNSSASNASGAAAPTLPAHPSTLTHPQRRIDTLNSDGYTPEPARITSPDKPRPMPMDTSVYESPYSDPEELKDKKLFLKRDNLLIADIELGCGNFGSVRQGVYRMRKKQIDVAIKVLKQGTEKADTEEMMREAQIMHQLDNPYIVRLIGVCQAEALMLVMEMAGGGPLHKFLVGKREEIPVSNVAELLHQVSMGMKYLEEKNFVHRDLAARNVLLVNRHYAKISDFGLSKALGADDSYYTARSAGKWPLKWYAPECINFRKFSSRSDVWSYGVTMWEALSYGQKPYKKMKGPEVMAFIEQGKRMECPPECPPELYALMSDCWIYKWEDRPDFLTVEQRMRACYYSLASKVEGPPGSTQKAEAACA
Protein kinase C zeta type (Homo sapiens), sequence (Q05513 whole entry, the tested form may be a part): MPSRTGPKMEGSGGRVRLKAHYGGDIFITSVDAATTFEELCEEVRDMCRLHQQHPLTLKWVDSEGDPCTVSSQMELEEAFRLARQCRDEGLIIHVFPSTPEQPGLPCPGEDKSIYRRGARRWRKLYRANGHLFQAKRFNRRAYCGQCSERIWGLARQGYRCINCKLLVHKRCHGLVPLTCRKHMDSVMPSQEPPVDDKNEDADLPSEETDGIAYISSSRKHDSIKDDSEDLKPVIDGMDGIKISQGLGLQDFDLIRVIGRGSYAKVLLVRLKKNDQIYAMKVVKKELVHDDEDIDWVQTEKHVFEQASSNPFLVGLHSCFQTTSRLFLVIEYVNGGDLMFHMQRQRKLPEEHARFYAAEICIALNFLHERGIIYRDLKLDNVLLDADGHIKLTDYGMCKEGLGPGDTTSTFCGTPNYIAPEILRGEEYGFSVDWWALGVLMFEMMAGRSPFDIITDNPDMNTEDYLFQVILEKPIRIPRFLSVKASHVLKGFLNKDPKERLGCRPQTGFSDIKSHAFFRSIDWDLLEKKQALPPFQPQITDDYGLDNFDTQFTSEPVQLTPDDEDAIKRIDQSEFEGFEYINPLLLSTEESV
MAP kinase-activated protein kinase 3 (Homo sapiens), sequence (Q16644 whole entry, looked up): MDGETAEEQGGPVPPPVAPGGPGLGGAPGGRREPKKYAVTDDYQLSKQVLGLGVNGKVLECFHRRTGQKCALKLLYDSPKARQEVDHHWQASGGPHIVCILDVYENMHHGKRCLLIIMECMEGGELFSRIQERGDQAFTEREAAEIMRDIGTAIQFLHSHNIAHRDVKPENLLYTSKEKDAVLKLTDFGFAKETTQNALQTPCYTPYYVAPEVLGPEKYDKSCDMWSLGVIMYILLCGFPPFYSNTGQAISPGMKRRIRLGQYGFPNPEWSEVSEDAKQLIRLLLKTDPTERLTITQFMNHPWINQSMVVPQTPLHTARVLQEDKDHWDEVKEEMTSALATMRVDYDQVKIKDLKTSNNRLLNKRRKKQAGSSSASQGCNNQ
Tyrosine-protein kinase CSK (Homo sapiens), sequence (P41240 2-450 limits assumed): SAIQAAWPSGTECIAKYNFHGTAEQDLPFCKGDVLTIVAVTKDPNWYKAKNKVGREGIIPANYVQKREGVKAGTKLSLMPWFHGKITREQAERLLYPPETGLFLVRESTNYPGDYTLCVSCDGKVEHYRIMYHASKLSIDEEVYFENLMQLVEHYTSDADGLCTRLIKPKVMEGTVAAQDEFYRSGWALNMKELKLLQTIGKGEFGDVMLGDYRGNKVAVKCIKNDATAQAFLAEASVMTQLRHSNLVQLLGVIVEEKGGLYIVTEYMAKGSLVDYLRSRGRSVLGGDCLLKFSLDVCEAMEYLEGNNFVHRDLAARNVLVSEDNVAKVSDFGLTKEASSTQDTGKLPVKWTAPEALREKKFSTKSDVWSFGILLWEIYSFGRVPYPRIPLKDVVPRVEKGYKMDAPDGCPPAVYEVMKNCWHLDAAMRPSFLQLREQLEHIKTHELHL
Serine/threonine-protein kinase 16 (Homo sapiens), sequence (O75716 whole entry, the tested form may be a part): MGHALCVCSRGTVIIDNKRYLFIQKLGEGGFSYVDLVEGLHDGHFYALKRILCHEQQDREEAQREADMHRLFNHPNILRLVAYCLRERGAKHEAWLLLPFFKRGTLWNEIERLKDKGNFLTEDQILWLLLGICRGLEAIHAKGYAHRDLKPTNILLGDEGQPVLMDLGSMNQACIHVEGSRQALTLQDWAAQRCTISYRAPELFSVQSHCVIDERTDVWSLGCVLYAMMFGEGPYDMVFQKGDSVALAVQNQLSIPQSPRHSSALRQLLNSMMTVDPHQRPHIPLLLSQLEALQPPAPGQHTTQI

CC(C)(O)CNc1ncc(-c2ccnc(Nc3ccnc(Cl)c3)n2)c(CC2CC2)n1
inhibition [1]: inactive | Activity [2]: 132% | Activity [3]: 120% | Activity [4]: 118% | Activity [5]: 110% | Activity [6]: 109% | Activity [7]: 105% | Activity [8]: 103% | inhibition [9]: inactive | inhibition [10]: inactive | inhibition [11]: inactive | inhibition [12]: inactive | inhibition [13]: inactive | inhibition [14]: inactive | inhibition [15]: inactive | inhibition [16]: inactive | inhibition [17]: inactive | inhibition [18]: inactive | inhibition [19]: inactive | inhibition [20]: inactive | inhibition [21]: inactive | inhibition (Homo sapiens): inactive | inhibition (U2OS): inactive
